Measured values reported in ChEMBL document CHEMBL5108003, “Identification of 2-hydroxybenzoic acid derivatives as selective SIRT5 inhibitors” (Eur J Med Chem, 2022).

What follows are molecules tested against T1, NAD-dependent protein deacylase sirtuin-5, mitochondrial (Homo sapiens, UniProt Q9NXA8) (assay: Inhibition of human SIRT5 using fluorogenic substrate preincubated for 1 hr in presence of NAD followed by substrate addition and measured after 15 to 30 mins by trypsin-coupled fluorescence plate reader analysis).
Target sequence in this assay (Q9NXA8 whole entry): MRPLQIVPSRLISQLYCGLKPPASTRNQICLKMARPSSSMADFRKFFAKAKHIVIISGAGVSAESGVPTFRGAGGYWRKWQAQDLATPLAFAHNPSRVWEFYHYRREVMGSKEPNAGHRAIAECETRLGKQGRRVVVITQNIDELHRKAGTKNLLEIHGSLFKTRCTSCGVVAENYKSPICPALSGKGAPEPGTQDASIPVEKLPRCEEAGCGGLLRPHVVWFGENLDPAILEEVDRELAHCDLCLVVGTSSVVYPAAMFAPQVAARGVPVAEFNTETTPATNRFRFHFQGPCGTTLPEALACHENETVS

Row | IC50 [µM] | SMILES
1 | 24.3 | O=C(O)c1ccc(NC(=S)Nc2nc(-c3ccc(C(F)(F)F)cc3)cs2)cc1O
2 | 201 | CC(=O)Nc1ccc(-c2csc(Nc3ccc(C(=O)O)cc3)n2)cc1
3 | > 400 | CCOC(=O)c1ccc(Nc2nc(-c3ccc(NC(C)=O)cc3)cs2)cc1O
4 | 26.8 | O=C(O)c1ccc(NC(=S)Nc2nc(-c3cccc(C(F)(F)F)c3)cs2)cc1O

Each molecule was assayed against T1, NAD-dependent protein deacylase sirtuin-5, mitochondrial (assay: Stabilization of human SIRT5 assessed as change in melting temperature at 100 uM by thermal shift assay).
Outline: (§1)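 Recombinant wild-type SIRT5 at 0.2 mg/ml final in 20 mM Bis-Tris propane pH 7.5 with 150 mM NaCl. The dye was 0.1 mM 1,8-ANS, and compound was at 100 μM with DMSO as the vehicle reference. Wells were overlaid with silicon oil and heated continuously from 25 °C to 90 °C. Tm came from fluorescence melt curves versus the DMSO control. Each reaction was run in quadruplicate.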
Target sequence in this assay (Q9NXA8 37-310 limits assumed): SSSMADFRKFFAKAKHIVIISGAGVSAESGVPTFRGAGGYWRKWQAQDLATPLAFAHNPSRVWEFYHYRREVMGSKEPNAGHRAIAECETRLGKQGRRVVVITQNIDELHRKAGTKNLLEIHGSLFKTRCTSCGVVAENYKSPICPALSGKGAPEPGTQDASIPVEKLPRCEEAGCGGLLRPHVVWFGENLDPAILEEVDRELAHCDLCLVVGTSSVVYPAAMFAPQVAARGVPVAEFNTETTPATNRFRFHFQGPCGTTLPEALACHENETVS

Row | ΔTm [°C] | SMILES
5 | 2.1 | N#Cc1ccc(-c2csc(NC(=S)Nc3ccc(C(=O)O)c(O)c3)n2)cc1
6 | 1.2 | Cc1cccc(-c2csc(NC(=S)Nc3ccc(C(=O)O)c(O)c3)n2)c1
7 | 1.1 | Cc1ccccc1-c1csc(NC(=S)Nc2ccc(C(=O)O)c(O)c2)n1
8 | 0.9 | COc1cccc(-c2csc(NC(=S)Nc3ccc(C(=O)O)c(O)c3)n2)c1
9 | 0.72 | O=C(O)c1ccc(NC(=S)Nc2nc(-c3cccc(O)c3)cs2)cc1O
10 | 1.2 | O=C(O)c1ccc(NC(=S)Nc2nc(-c3ccc(C(F)(F)F)cc3)cs2)cc1O
11 | 1.8 | N#Cc1ccc(-c2csc(NC(=S)Nc3ccc(C(=O)O)c(O)c3)n2)cc1F
12 | 1.8 | O=C(O)c1ccc(NC(=S)Nc2nc(-c3ccc([N+](=O)[O-])cc3)cs2)cc1O
13 | 0.53 | CC(=O)Nc1ccc(-c2csc(Nc3ccc(C(=O)O)cc3)n2)cc1
14 | 0.9 | CC(=O)Nc1ccccc1-c1csc(NC(=S)Nc2ccc(C(=O)O)c(O)c2)n1
15 | 1.9 | O=C(O)c1ccc(NC(=S)Nc2nc(-c3ccc(F)cc3F)cs2)cc1O
16 | 0.8 | CNS(=O)(=O)c1cccc(-c2csc(NC(=S)Nc3ccc(C(=O)O)c(O)c3)n2)c1
17 | 1.8 | CC(=O)Nc1ccc(-c2csc(Nc3ccc(C(=O)O)c(O)c3)n2)cc1
18 | 1 | O=C(O)c1ccc(NC(=S)Nc2nc(-c3ccccc3F)cs2)cc1O
19 | 1.8 | O=C(O)c1ccc(NC(=S)Nc2nc(-c3ccc([N+](=O)[O-])c(F)c3)cs2)cc1O
20 | 1.1 | O=C(O)c1ccc(NC(=S)Nc2nc(-c3ccc(Cl)cc3)cs2)cc1O
21 | 1.5 | CC(=O)Nc1cccc(-c2csc(NC(=S)Nc3ccc(C(=O)O)c(O)c3)n2)c1

Row | ΔTm [°C] | SMILES
22 | 1.2 | O=C(O)c1ccc(NC(=S)Nc2nc(-c3ccc(Br)cc3)cs2)cc1O
23 | 0.9 | COc1ccc(-c2csc(NC(=S)Nc3ccc(C(=O)O)c(O)c3)n2)cc1
24 | 1.3 | O=C(O)c1ccc(NC(=S)Nc2nc(-c3ccc(F)cc3)cs2)cc1O
25 | 0.9 | CNS(=O)(=O)c1ccc(-c2csc(NC(=S)Nc3ccc(C(=O)O)c(O)c3)n2)cc1
26 | 1.8 | O=C(O)c1ccc(NC(=S)Nc2nc(-c3ccc(F)c(F)c3)cs2)cc1O
27 | 1.3 | O=C(O)c1ccc(NC(=S)Nc2nc(-c3ccc(F)c(S(=O)(=O)NC4CCCC4)c3)cs2)cc1O
28 | 1.4 | Cc1ccc(-c2csc(NC(=S)Nc3ccc(C(=O)O)c(O)c3)n2)cc1
29 | 1.8 | O=C(O)c1ccc(NC(=S)Nc2nc(-c3ccc([N+](=O)[O-])c(S(=O)(=O)NCc4ccccc4)c3)cs2)cc1O
30 | 0.12 | CCOC(=O)c1ccc(Nc2nc(-c3ccc(NC(C)=O)cc3)cs2)cc1O
31 | 1.22 | O=C(O)c1ccc(NC(=S)Nc2nc(-c3cccc(F)c3)cs2)cc1O
32 | 1.1 | O=C(O)c1ccc(NC(=S)Nc2nc(-c3cccc(C(F)(F)F)c3)cs2)cc1O
33 | 0.8 | O=C(O)c1ccc(NC(=S)Nc2nc(-c3ccc(O)cc3)cs2)cc1O
34 | 1.9 | O=C(O)c1ccc(NC(=S)Nc2nc(-c3ccc(F)c(S(=O)(=O)NCc4ccccc4)c3)cs2)cc1O
35 | 1.6 | O=C(O)c1ccc(NC(=S)Nc2nc(-c3ccc([N+](=O)[O-])cc3F)cs2)cc1O
36 | 2.5 | CC(=O)Nc1ccc(-c2csc(NC(=S)Nc3ccc(C(=O)O)c(O)c3)n2)cc1
37 | 1.9 | N#Cc1ccc(-c2csc(NC(=S)Nc3ccc(C(=O)O)c(O)c3)n2)c(F)c1

These molecules were tested against T1, NAD-dependent protein deacylase sirtuin-5, mitochondrial (assay: Stabilization of wild type human SIRT5 assessed as melting temperature at 100 uM by thermal shift assay).
Outline: as §1
Target sequence in this assay (Q9NXA8 37-310 limits assumed): as above

Row | Tm [°C] | SMILES
38 | 51 | Cc1ccc(C(=O)Nc2ccc(S(=O)(=O)O)c3cc(S(=O)(=O)O)cc(S(=O)(=O)O)c23)cc1NC(=O)c1cccc(NC(=O)Nc2cccc(C(=O)Nc3cc(C(=O)Nc4ccc(S(=O)(=O)O)c5cc(S(=O)(=O)O)cc(S(=O)(=O)O)c45)ccc3C)c2)c1
39 | 52.8 | CC(=O)Nc1ccc(-c2csc(Nc3ccc(C(=O)O)c(O)c3)n2)cc1
